rCAG binder: binds r(CAG) RNA repeats; 370,000 tested, 1.3% active; AID 651821; inhibition, % at 3 µM; r(CAG) RNA repeat, TO-PRO-1 dye displacement fluorescence;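 active means inhibition above the plate cutoff, the mean of all test compounds on that plate plus 3 SD, cut at about 35% in these data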;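 further: 0% = DMSO alone and 100% = 100 µM mitoxantrone as full dye displacement; higher means more dye released from RNA so lower well fluorescence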
HCV core dimer: HCV core protein dimerization inhibition; TR-FRET GST/Flag-core106 dimerization, 1536-well; inhibition, % at 5 µM; 300,000 tested, 0.33% active; AID 1899;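 active means inhibition above the mean of all tested compounds plus 3 SD, set per screening campaign, cut at about 45% in these data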
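assay system = GST-tagged and Flag-tagged HCV core protein residues 1-106 | controls = unlabelled core106 and no-GST-core106 wells | incubation = compound-protein-antibody incubation 4 h at 22.5 °C | probe or stimulus = Eu donor and XL665 acceptor anti-tag antibodies | read-out = % inhibition based on acceptor/donor emission ratio | signal = TR-FRET 671 and 617 nm emission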
TAAR1 ag: human TAAR1 agonism. CHO RD-HGA16 TAAR1, Fluo-8 calcium fluorescence; vehicle wells 0%, saturating PEA agonist 100%. Q96RJ0. 360,000 tested, 0.99% active. activation, % at 3 µM;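 active means activation above the mean activation of all test compounds in the run plus 3 SD, cut at about 38% in these data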
Target sequence (Q96RJ0 whole entry, looked up): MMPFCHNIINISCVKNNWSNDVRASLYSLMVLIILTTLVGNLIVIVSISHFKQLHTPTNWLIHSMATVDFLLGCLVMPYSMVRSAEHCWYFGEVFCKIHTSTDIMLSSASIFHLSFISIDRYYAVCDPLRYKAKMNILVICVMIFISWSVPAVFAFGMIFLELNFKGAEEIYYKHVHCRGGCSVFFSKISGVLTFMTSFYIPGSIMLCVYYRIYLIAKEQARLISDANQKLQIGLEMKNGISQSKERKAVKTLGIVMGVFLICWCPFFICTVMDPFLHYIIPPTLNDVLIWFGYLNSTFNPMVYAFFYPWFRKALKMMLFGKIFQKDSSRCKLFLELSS
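System: CHO-derived RD-HGA16 cells with stable Gα16 and human TAAR1 / Times: 17-24 h plating, Fluo-8 75 min 37 °C, 30 min RT / Technique: calcium-sensitive Fluo-8 signal, excitation 470-495, emission 515-575 nm / Measure: % activation relative to PEA EC100 response / Benchmarks: DMSO and PEA EC100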
TAAR1 antagonist: antagonists of human TAAR1 | Q96RJ0 | CHO RD-HGA16 TAAR1, Fluo-8 calcium fluorescence, antagonist | inhibition, % at 3 µM | 360,000 tested, 1.5% active | AID 624466;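 active means inhibition above a per-plate cutoff, the mean inhibition of test compounds on that plate plus 3 SD, cut at about 49% in these data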;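 further: 0% = DMSO plus EC80 beta-PEA response and 100% = DMSO alone without agonist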
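System: CHO RD-HGA16 cells bearing hTAAR1. Reagent: EC80 β-phenethylamine stimulus. Schedule: seeding 17-24 h prior, 75-min 37 °C, 30-min RT dye loading. Signal: Fluo-8 intracellular calcium dye fluorescence, real-time kinetic reads. Read-out: % inhibition from peak post-agonist over basal fluorescence ratio. Benchmarks: vehicle wells and EC80 agonist wells. Replicates: n of 1.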
NS3 helicase inh: inhibitors of Hepatitis C virus NS3 helicase | inhibition, % at 10.9 µM | NS3 helicase DNA unwinding, Cy5 molecular beacon fluorescence | AID 1800 | 290,000 tested, 0.56% active;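 active means inhibition above the mean of all tested compounds plus 3 SD, set per campaign, cut at about 35% in these data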;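 further: 0% = DMSO wells and 100% = thioflavine S control wells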
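assay system = NS3 helicase fragment of HCV | buffer or medium = MOPS pH 6.5, MgCl2, DTT, Tween20, BSA | timing = 60 min unwinding reaction at 25 °C after ATP addition | signal = Cy5 beacon fluorescence read at start and 1 h | read-out basis = % inhibition of unwinding | control set = low DMSO, high thioflavine S at 110 µM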
TAAR1 ag confirm: confirmation of human TAAR1 agonists. shares compounds with TAAR1 ag. CHO RD-HGA16 TAAR1, Fluo-8 calcium fluorescence; scaled: DMSO 0%, maximal phenethylamine 100%. activation, % at 3 µM. 2,400 tested, 82% active. AID 651783;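 active means activation above a cutoff set at the run's mean compound activation plus 3 SD, cut at about 39% in these data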
Ga16 nonsel ag: nonselective agonist in parental cells, TAAR1 agonist counter-screen; CHO-Ga16 parental, Fluo-8 calcium fluorescence; normalized to maximal ATP response, DMSO zero; activation, % at 3 µM; shares compounds with TAAR1 ag; 2,400 tested, 50% active; AID 651787;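 active means activation above the run cutoff, the mean activation over all tested wells plus 3 SD, cut at about 12% in these data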;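 further: 0% = DMSO wells and 100% = maximal ATP response on the peak over basal ratio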
TAAR1 desensitize: human TAAR1 agonist that also desensitizes the receptor; shares compounds with TAAR1 ag; CHO RD-HGA16 hTAAR1, Fluo-8 calcium, beta-PEA response inhibition; inhibition, % at 3 µM; 2,400 tested, 46% active; AID 651951;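 active means inhibition above the run cutoff, the mean inhibition of all test compounds plus 3 SD, cut at about 49% in these data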;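 further: beta-PEA stimulus applied at its EC80; loss of beta-PEA calcium signal after compound pretreatment read as receptor desensitization; 0% = DMSO with beta-PEA at EC80 and 100% = DMSO alone without agonist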
Ga16 antag count: counter-screen for TAAR1 agonists: nonselective Ga16 antagonists; CHO-Ga16 ATP-induced calcium, Fluo-8 fluorescence; inhibition, % at 3 µM; shares compounds with TAAR1 ag; 2,400 tested, 39% active;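 active means inhibition above the plate's mean compound inhibition plus 3 SD, computed per plate, cut at about 22% in these data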;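 further: 0% = EC80 ATP with DMSO and 100% = DMSO wells without ATP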
The depositor's hits bear a star; x = not tested or not shown. Shown are actives, neighbours in structure and some others; about 3.7% of the full set was active somewhere.

SMILES	rCAG binder	HCV core dimer	TAAR1 ag	TAAR1 antagonist	NS3 helicase inh	TAAR1 ag confirm	Ga16 nonsel ag	TAAR1 desensitize	Ga16 antag count
CC(C)(C)C(=O)N1Cc2ccccc2-n2nncc2C1	3.8	x	0.6	-6.5	x	x	x	x	x
OCC1CO1 (stereo not given)	0.3	x	3.7	-16.6	x	x	x	x	x
NCC(=O)c1ccccc1	0.7	x	88.8*	52.7*	x	89.1*	6.8	87.9*	1.6
C[C@]12CCC3C(CC[C@H]4C[C@H](O)[C@H](O)C[C@]34C)C1CC[C@@H]2O (stereo not given in full)	-1.6	x	2.3	-16.6	x	x	x	x	x
CS(=O)(=O)c1ccc(C2=C(CNC(=O)c3ccncc3)[C@H]3CC[C@@H](C2)N3Cc2ccccc2)cc1	0.0	x	3.3	0.5	x	x	x	x	x
CC(NC1=NCCS1)c1ccccc1 (stereo not given)	-2.9	-4.3	x	x	3.7	x	-0.2	x	-0.3
CCCCCCCSc1cc(OC)c(CCNC)cc1OC	11.7	-17.6	66.8*	35.3	-80.4	51.7*	21.0*	44.3	24.1*
O=C(NCCN1CCC2(CC1)C(=O)NCN2c1ccccc1)C(c1ccccc1)c1ccccc1	0.7	x	58.2*	93.3*	x	32.8	23.8*	76.0*	62.4*
CCCCn1c(O)c(C(C)=NC(C)c2ccccc2)c(=O)[nH]c1=O (stereo not given)	-0.3	2.5	-2.2	5.4	2.0	x	x	x	x
CCCCCSc1cc(OC)c(CCNC)cc1OC	4.1	-14.8	37.2	-9.8	-18.7	x	x	x	x
C=C1[C@H]2CC[C@H]3[C@]4(C)C[C@H](O[C@H]5O[C@H](CO)[C@@H](OS(=O)(=O)O)[C@H](OS(=O)(=O)O)[C@H]5OC(=O)CC(C)C)C[C@@H](C(=O)O)[C@H]4CC[C@]3(C2)[C@H]1O	8.7	5.2	0.5	-5.3	x	x	x	x	x
O=C(CCCN1CCC2(CC1)C(=O)NCN2c1ccccc1)c1ccc(F)cc1	-0.1	7.8	153.7*	106.0*	-12.9	131.3*	115.7*	106.5*	103.1*
CCC(=NCCc1ccccc1)c1c(O)[nH]c(=O)[nH]c1=O	-0.4	-4.3	x	x	-3.7	x	2.8	x	3.8
CN1C[C@H](CO)C=C2c3cccc4[nH]cc(c34)C[C@H]21	-22.5	-11.7	64.4*	64.4*	-3.1	92.1*	3.0	85.0*	7.5
CC=C(CC)C1(CC)C(=O)NC(=S)NC1=O	2.9	x	0.5	-2.1	x	x	x	x	x
CNCC(C)c1ccccc1 (stereo not given)	0.4	0.4	83.6*	59.4*	3.8	94.3*	0.9	83.0*	1.9
NC(N)=N/N=C/c1cn(-c2ccccc2)nc1-c1cccs1	35.7*	-6.9	47.0*	3.8	-71.9	76.0*	7.1	35.2	12.6
COc1cc(O)cc2c1C(=O)OC(C)CCCC(=O)CCC/C=C\2 (stereo not given)	1.5	4.7	55.2*	10.4	-14.2	30.0	26.3*	34.8	22.8*
COc1ccc(CCN)cc1O	1.6	6.8	46.9*	7.6	x	61.7*	-0.2	22.1	9.2
CCN(CC)c1ccc(/C=C/[N+](=O)[O-])cc1	-7.8	0.1	226.6*	89.8*	-6.4	50.7*	58.1*	50.6*	58.8*
O=C(NCCN1CCC2(CC1)C(=O)NCN2c1ccccc1)c1cc(C(F)(F)F)ccc1C(F)(F)F	-1.1	x	2.3	-10.7	x	x	x	x	x
CCCCn1c(O)c(C(C)=NCCc2ccccc2)c(=O)[nH]c1=O	-5.2	1.6	73.1*	33.7	-1.1	44.5*	3.9	10.7	10.9
O=C(NCCN1CCC2(CC1)C(=O)NCN2c1ccccc1)c1ccc(F)cc1F	1.2	x	14.5	5.0	x	x	x	x	x
CCC1(Oc2ccccc2)C(=O)NC(=O)NC1=O	-1.0	x	1.6	2.4	x	x	x	x	x
Cn1cccc1CNCCc1ccccc1F	0.9	-1.4	62.9*	67.1*	-3.9	101.6*	-0.7	81.9*	4.5
SMILES	rCAG binder	HCV core dimer	TAAR1 ag	TAAR1 antagonist	NS3 helicase inh	TAAR1 ag confirm	Ga16 nonsel ag	TAAR1 desensitize	Ga16 antag count
CC(C)(C)OC(=O)NCCCCC(N)[P+](=O)O (stereo not given)	3.3	x	x	x	x	x	x	x	x
CN(CCc1ccccc1)Cc1c[nH]c2ccccc12	3.7	-4.9	92.7*	83.6*	-1.3	95.7*	2.1	76.6*	2.5
CN1CC(C(=O)c2ccc(Cl)cc2)C(c2ccccc2)C1 (stereo not given)	-7.6	-3.5	45.3*	1.8	-12.4	75.4*	12.7*	35.7	11.0
Cc1nn(CC(C)C)c(Cl)c1C(=O)NC1CCCC1	-1.1	x	1.1	-13.8	x	x	x	x	x
C[C@]12CCC3C(CC[C@H]4C[C@@H](O)CC[C@]34C)C1=CC[C@@H]2O (stereo not given in full)	0.9	x	15.0	29.3	x	x	x	x	x
C[CH2][Hg][S]c1ccccc1C(=O)O	-0.5	-7.5	120.1*	95.7*	x	44.4*	59.4*	73.0*	84.1*
N#Cc1c(N2CCNCC2)nc(-c2ccco2)c2c1CCCC2	8.2	-2.3	79.7*	48.2	-13.2	96.1*	16.5*	90.5*	15.1
Cc1cc(C)cc(N2C(=O)NC(=O)/C(=C\c3cccn3-c3ccc(Cl)cc3)C2=O)c1	8.5	11.2	50.5*	32.4	26.4	37.3	12.5*	36.0	20.2
CC[n+]1c(-c2ccccc2)c2cc(N)ccc2c2ccc(N)cc21	25.1	x	1.7	-14.9	x	x	x	x	x
COc1ccc(CNCCc2c[nH]c3ccccc23)c(OC)c1C	3.1	3.3	27.5	3.4	-30.8	x	x	x	x
O=C1CC(=O)N(c2cccc(Br)c2)C(=O)N1	16.2	5.9	1.8	-13.6	23.4	x	x	x	x
